Data taken from PMC4166030 (Bioconjugate Chemistry, 2014).

System: KRAS2 G12D RNA
Assay: CD thermal melting of TO-PNA-peptide:RNA duplexes
Assay type: binding
Summary of the method: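 Gel-purified synthetic RNA 20mers were annealed with the test compound at 1 μM each (final) in sodium phosphate, 1.0 M NaCl, 5 mM EDTA, pH 7.2, by heating at 95 °C for 10 min and then cooling for 10 min. CD at 265 nm was tracked over a 25→95 °C ramp at 0.5 °C/min, with baseline slopes subtracted. Tm was taken as the first-derivative maximum (two-state model); n = 3, ± SD.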

GCCATOTCAGCTCC-AEEA-D(Cys-Ser-Lys-Cys) (disulfide) [TO2]
Tm decrease relative to TO1 (12mer) KRAS2 G12D duplex: 2 °C
